Most compounds without a hit are left out; they make up all but 2.3% or so of the library.
Rtt109 Vps75: C. albicans Rtt109 histone acetyltransferase inhibition | Q5AAJ8 | purified Rtt109/Vps75, ThioGlo CoA-SH fluorescence, 4 h | inhibition, % at 34.9 µM | 330,000 tested, 0.16% active | AID 540336;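 active = inhibition of at least 50% in every replicate; inconclusive = best replicate reaches 50% inhibition but some replicates fall short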
Env fusion inh: inhibitors of HIV Env-mediated cell fusion; HeLa-JRFL Env/CEM21 cell fusion, luciferase; inhibition, % at 12.3 µM; 360,000 tested, 1.1% active; AID 651610;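 active = mean replicate inhibition score of at least 50 and every replicate individually at or above 50; inconclusive = only one of the two criteria met; inactive = mean below 50 and not all replicates reaching 50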;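 also: 0% = plate neutral controls and 100% = maraviroc near 300 nM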
PfHsp90 set2: inhibits growth of yeast expressing Plasmodium falciparum Hsp90; S. cerevisiae expressing PfHsp90, BacTiter-Glo ATP, 48 h; yeast lacking PDR1 and PDR3 efflux regulators; inhibition, % at 9.4 µM; 310,000 tested, 0.32% active; AID 504621;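 active = every replicate shows inhibition above about 80%, whatever the replicate mean, limit read from the data; inconclusive = mean inhibition reaches the set limit but some replicate falls short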;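 also: 0% = DMSO neutral controls and 100% = 20 µM radicicol positive controls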
Arr AP2 block: blocks beta-arrestin peptide binding to AP2 adaptin. FITC-arrestin peptide / GST-AP2 beads, flow cytometry; AP2 beta2 appendage carries R879A mutation. inhibition, % at 10 µM. 340,000 tested, 0.31% active. AID 504490;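 active = inhibition above a set limit, near 3 SD of compounds lacking own fluorescence, cut at about 54% in these data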;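 also: plate controls were DMSO wells for no effect and 5 µM unlabelled arrestin peptide for full effect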
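System: GST-tagged AP2 beta2-adaptin appendage (R879A) on 4 µm glutathione beads / Reagent: FITC-arrestin peptide, 50 nM / Detection: HyperCyt-sampled flow cytometry, FL1 channel, ex 488/em 535 nm / Timing: 12 min plus 1 h, RT / Buffer or medium: PBS plus Tween 20 (0.05%) and BSA (0.1%)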
PAX8 inh HTS: PAX8 transcriptional activity inhibition. RMG-I TPO-luciferase reporter, SteadyGlo, 24 h. inhibition, % at 12.6 µM. AID 652154. 360,000 tested, 1.2% active;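 active = mean replicate inhibition at least 60% with every replicate also reaching 60%; inconclusive = only one of the two criteria is met; inactive = mean below 60% and not all replicates reaching 60%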;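 also: luciferase light reporting Pax8 driven TPO promoter activity; plate controls were median of neutral control wells for no effect and mitoxantrone controls for full effect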
Glyco luc inh: N-linked glycosylation inhibition; AID 588692; reporter increase, % at 12.5 µM; D54 ERlucT glycosylation luciferase reporter, 24 h; percent of 100 nM tunicamycin response; 360,000 tested, 0.23% active;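 active = mean luciferase reporter signal, scaled so untreated is 0 and the glycosylation-blocking control 100, at or above a set limit in every replicate; inconclusive = mean reaches the limit but not every replicate does; inactive = mean below the limit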;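 also: luciferase carries N-glycosylation sites so blocking glycosylation raises the light; 0% = median of neutral control wells and 100% = median of 100 nM tunicamycin wells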
Arr-AP2 CP1: inhibitors of human beta-arrestin and AP2 interaction; shares compounds with Arr AP2 block; GST-AP2 beads, FITC arrestin peptide binding, flow cytometry; GST-fused beta2-adaptin appendage, R879A mutant; inhibition, % at 10 µM; 1,300 tested, 2% active; AID 504908;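 active = inhibition above a set limit, roughly 3 SD of non-fluorescent compound noise, cut at about 38% in these data; inactive = inhibition at or below that limit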;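 also: loss of bead fluorescence from 50 nM FITC arrestin peptide bound to appendage; 0% = negative control wells and 100% = excess unlabelled arrestin peptide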
Target sequence (P63010 whole entry, looked up, the tested form may be a part, one chain of several): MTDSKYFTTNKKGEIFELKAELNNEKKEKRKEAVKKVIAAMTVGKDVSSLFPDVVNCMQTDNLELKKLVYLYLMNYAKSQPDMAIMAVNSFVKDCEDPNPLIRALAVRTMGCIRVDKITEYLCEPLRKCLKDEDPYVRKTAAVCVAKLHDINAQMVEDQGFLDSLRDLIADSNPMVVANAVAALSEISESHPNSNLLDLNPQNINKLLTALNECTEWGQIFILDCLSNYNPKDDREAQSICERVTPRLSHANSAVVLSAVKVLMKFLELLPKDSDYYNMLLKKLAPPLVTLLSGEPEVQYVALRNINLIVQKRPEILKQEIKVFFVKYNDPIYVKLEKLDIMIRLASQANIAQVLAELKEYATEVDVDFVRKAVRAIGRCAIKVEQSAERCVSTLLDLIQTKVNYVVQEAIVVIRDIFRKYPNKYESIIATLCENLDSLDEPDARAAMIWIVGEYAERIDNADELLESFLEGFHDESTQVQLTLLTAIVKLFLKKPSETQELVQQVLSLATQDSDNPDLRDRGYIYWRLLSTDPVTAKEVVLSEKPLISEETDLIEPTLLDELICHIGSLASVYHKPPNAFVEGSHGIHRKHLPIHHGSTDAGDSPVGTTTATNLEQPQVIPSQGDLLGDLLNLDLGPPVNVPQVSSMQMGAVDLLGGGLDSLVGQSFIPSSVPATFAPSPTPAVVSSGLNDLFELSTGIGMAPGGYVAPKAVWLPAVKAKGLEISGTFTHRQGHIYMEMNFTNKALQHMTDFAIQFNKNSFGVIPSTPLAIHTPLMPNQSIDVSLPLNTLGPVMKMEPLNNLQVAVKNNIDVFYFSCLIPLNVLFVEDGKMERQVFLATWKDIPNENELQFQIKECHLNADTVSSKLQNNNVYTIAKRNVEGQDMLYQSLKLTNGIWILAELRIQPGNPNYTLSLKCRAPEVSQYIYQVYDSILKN
GST-FITC bead: GST-GSH bead binding interference, counter-screen; AID 588338; GST-fluorescein binding to GSH beads, fluorescence; 1,300 tested, 2% active; shares compounds with Arr AP2 block; inhibition, % at 10 µM;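 active = inhibition above 50%, about 3 SD of the inhibition seen with non-fluorescent compounds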;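 also: fluorescein maleimide labelled GST captured on 4 micron glutathione beads; higher means more loss of bead fluorescence from quenching or blocked binding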
Numbers without * were called inactive; [ ] = dose if it differs, or a comment.

CCOc1ccc(N)c(SSc2cc(OCC)ccc2N)c1 was read as Rtt109 Vps75 3.2, Env fusion inh -7.7, PfHsp90 set2 5.3, Arr AP2 block 9.5, PAX8 inh HTS -62.1 and Glyco luc inh -2.6.
For Cc1ccc(NC(=O)Nc2cnccn2)cc1 the results were Rtt109 Vps75 -1.1, Env fusion inh -77.9, PfHsp90 set2 3.7, Arr AP2 block 44.5, PAX8 inh HTS -98.9, Arr-AP2 CP1 -7.8 and GST-FITC bead 9.7.
C[C@@H]1CCCCO[C@@H](CN(C)C(=O)Nc2ccc(F)cc2)[C@@H](C)CN([C@H](C)CO)C(=O)c2cc(NC(=O)CCCN(C)C)ccc2O1 was read as Env fusion inh 8.9[16.7 µM] and PAX8 inh HTS -19.6.
`CCC(C(=O)NCc1ccco1)N(Cc1cccs1)C(=O)CNS(=O)(=O)c1ccccc1` (stereo not drawn) gave Env fusion inh -2.0, Arr AP2 block 54.7*, PAX8 inh HTS 1.2, Glyco luc inh 0.4, Arr-AP2 CP1 -1.9 and GST-FITC bead -0.1.
Cc1nc(NCCN2CCOCC2)c2oc3ccccc3c2n1 was read as Rtt109 Vps75 -5.4, PfHsp90 set2 -27.5, Arr AP2 block 54.9*, Glyco luc inh 0.3, Arr-AP2 CP1 14.6 and GST-FITC bead -5.8.
COCC#Cc1cnc2c(c1)C(=O)N([C@H](C)CO)C[C@H](C)[C@H](CN(C)C(=O)Nc1ccccc1F)O2 was read as Env fusion inh -3.9[16.7 µM].
For CC12CCC(=O)N1C(C(=O)OCC(=O)Nc1ccc(S(N)(=O)=O)cc1)CS2 (stereo not drawn) the results were Rtt109 Vps75 -11.3, PfHsp90 set2 11.2, Arr AP2 block 0.3, PAX8 inh HTS -5.0, Glyco luc inh -0.7, Arr-AP2 CP1 -1.3 and GST-FITC bead -4.6.
`FC(F)(F)c1cc(-c2ccccc2)nc(N2CCCCC2)n1` gave Rtt109 Vps75 0.8, PfHsp90 set2 17.9, Arr AP2 block 26.0 and Glyco luc inh -0.9.
COc1ccc(NC(=O)N(C)C[C@@H]2Oc3ncc(-c4ccccc4)cc3C(=O)N([C@H](C)CO)C[C@@H]2C)cc1 was read as Env fusion inh -1.0[16.7 µM].
C[C@@H](NC(=O)C[C@H]1CC[C@H]2[C@@H](COC[C@@H](O)CN2C)O1)c1ccccc1 was read as Env fusion inh -5.2[16.7 µM] and PAX8 inh HTS 0.8.
For COCC(=O)N(C)C[C@H]1Oc2cc(-c3ccc(C#N)cc3)ccc2S(=O)(=O)N([C@@H](C)CO)C[C@@H]1C the results were Env fusion inh -4.4[16.7 µM] and PAX8 inh HTS 4.9.
CCC(C)Sc1cc(-c2nc3cc(C)ccn3c2NC2CCCCC2)ccc1OC (stereo not drawn) was read as Rtt109 Vps75 6.2, Env fusion inh 7.1, PfHsp90 set2 7.2, Arr AP2 block -2.1, PAX8 inh HTS -0.9 and Glyco luc inh -9.0.
Screening O=C(NCC1(N2CCOCC2)CCCCC1)c1cccc(S(=O)(=O)Nc2ccc(F)cc2)c1 returned Rtt109 Vps75 19.0, Env fusion inh 1.4, Arr AP2 block -8.4, PAX8 inh HTS 10.0, Glyco luc inh -2.0, Arr-AP2 CP1 -1.6 and GST-FITC bead -0.6.
For CC12CCC(=O)N1C(C(=O)OCC(=O)Nc1cccc(Br)c1)CS2 (stereo not drawn) the results were Rtt109 Vps75 -1.6, Env fusion inh 17.6, Arr AP2 block -20.4, PAX8 inh HTS 17.3, Glyco luc inh 0.6, Arr-AP2 CP1 1.4 and GST-FITC bead -3.6.
For Cc1ccc(NC(=O)COC(=O)C2CSC3(C)CCC(=O)N23)cc1S(=O)(=O)N1CCOCC1 (stereo not drawn) the results were Env fusion inh -8.2, PfHsp90 set2 -4.2, Arr AP2 block 63.5*, PAX8 inh HTS -2.8, Glyco luc inh 3.1, Arr-AP2 CP1 -6.2 and GST-FITC bead -2.5.
Cc1ccc(NC(=O)Nc2cnccn2)cc1C was read as Rtt109 Vps75 0.1, Env fusion inh -98.9, PfHsp90 set2 -20.9, Arr AP2 block 8.8, PAX8 inh HTS -53.7, Glyco luc inh 1.6, Arr-AP2 CP1 2.8 and GST-FITC bead -1.6.
For CN(C)C(CNC(=O)CNC(=O)c1ccc2ccccc2c1)c1ccccc1 (stereo not drawn) the results were Env fusion inh 14.4, PfHsp90 set2 13.4, Arr AP2 block 58.6*, PAX8 inh HTS -17.9, Glyco luc inh -0.6, Arr-AP2 CP1 14.3 and GST-FITC bead -0.4.
COc1ccccc1NS(=O)(=O)c1cccc(C(=O)NCC2(N3CCCCC3)CCCCC2)c1 was read as Rtt109 Vps75 -17.3, Env fusion inh 20.8, PfHsp90 set2 -0.4, Arr AP2 block -7.1, PAX8 inh HTS 7.5, Glyco luc inh -5.1, Arr-AP2 CP1 7.6 and GST-FITC bead -9.4.
CC(=O)Nc1cccc(-c2cc(NC(C)=O)c3ncc(-c4cccc(C(C)=O)c4)n3c2)c1 was read as PAX8 inh HTS 10.9 and Glyco luc inh -2.7.
`CC(C)c1cn(CC[C@@H]2CC[C@@H](NC(=O)C3CCC3)[C@H](CO)O2)nn1` gave Env fusion inh 16.8[16.7 µM] and PAX8 inh HTS -2.5.
`CCCCCCC(=O)O` gave Rtt109 Vps75 18.1, PfHsp90 set2 5.6, Arr AP2 block -5.2 and Glyco luc inh -0.8.
`CC(C)CC#Cc1ccc2c(c1)O[C@@H](CN(C)C(=O)Nc1ccccc1)[C@@H](C)CN([C@H](C)CO)S2(=O)=O` gave Env fusion inh 24.8[16.7 µM].
`COc1cc(C(=O)OCCCc2cc3ccccc3c(=O)o2)cc(OC)c1OC` gave Rtt109 Vps75 0.6, Env fusion inh 11.2, PfHsp90 set2 20.9, Arr AP2 block 4.0, PAX8 inh HTS -6.7 and Glyco luc inh 0.3.
Cc1ccc(S(=O)(=O)c2c(C)cc(C)nc2N2CCCCC2)cc1 was read as Rtt109 Vps75 3.9, Env fusion inh 22.0, PfHsp90 set2 -79.9, Arr AP2 block 69.7*, PAX8 inh HTS -13.4, Glyco luc inh -4.4, Arr-AP2 CP1 0.0 and GST-FITC bead -1.7.
`O=C(NC1CCCCC1)C(c1ccc(C(F)(F)F)cc1)n1c(=O)c(-c2ccccc2)nc2ccccc21` (stereo not drawn) gave Env fusion inh -0.7 and PAX8 inh HTS -4.9.
`CC1(C(=O)NCc2ccccc2)Cc2c(-c3cccc(C(N)=O)c3)ccnc2O1` (stereo not drawn) gave Env fusion inh -5.4, PAX8 inh HTS 50.9 and Glyco luc inh inconclusive.

Compound activity from PubChem BioAssay.
